Experimental data published in the array DNA melting data of Ke et al. (doi:10.1101/2024.01.08.574731).

How the values were obtained:
[1] = melting temperature; fluorescence melt of hairpins on a sequencing array, two-state fit, raised by 9.35 °C to match UV melts; settings: sodium 0.088 M
Procedure, shortened: (§1)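 Hairpins were imaged by Cy3 fluorescence on a sequenced MiSeq flow cell with annealed Cy3 and quencher oligos, in 50 mM Na-HEPES pH 8.0, 25 mM NaCl, in 2.5 °C steps up to 60 °C. Bootstrapped two-state fits of normalised signals gave melting temperature and folding enthalpy. Four replicates were combined by inverse variance, and fitted temperatures were raised by 9.35 °C to match UV melts.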

[2] = folding enthalpy; higher = less favourable; fluorescence melt of hairpins on a sequencing array, two-state fit; settings: sodium 0.088 M
Procedure, shortened: as §1

Sequence | Tm [1] [°C] | folding enthalpy [2] [kcal/mol]
GAATTCCGAAAGGATTTC (((.(((....))).))) | 40.7 | -29.7
GAATTCGAAAGAATTC ((((((....)))))) | 54.4 | -44.9
GAATTCGGAAACGAACTC ((.((((....)))).)) | 33.7 | -17.4
GAATTGGGAAACCAATTC (((((((....))))))) | 54 | -45
GAATTTGGAAACAAATTC (((((((....))))))) | 52 | -45.1
GACAAAACGAAAGTTGTC (((..(((....)))))) | 39.3 | -24.8
GACAAAGGAAACTTTGTC (((((((....))))))) | 53.9 | -43.8
GACAACCCGAAAGGGGTC (((..(((....)))))) | 39.1 | -12.9
GACAACGAAAGTTGTGTC ((((((....)))..))) | 50.6 | -14.7
GACAACGAAAGTTTCGTC ((((((....)))..))) | 32.8 | -14.1
GACAACGGAAACGCTGTC ((((.((....)).)))) | 45.6 | -34.7
GACAAGCCGAAAGGCGTC (((..(((....)))))) | 42.3 | -9.16
GACAATCCGAAAGGAGTC (((..(((....)))))) | 32.7 | -17.2
GACAATGGAAACATTGCC (.(((((....))))).) | 38.2 | -18.6
GACAATGGAAACATTGTC (((((((....))))))) | 57 | -47.7
GACAATGGAAACGTTGTC (((((.(....).))))) | 46.5 | -34.7
GACACACGAAAGTGGGTC (((.(((....))).))) | 67.6 | -37.8
GACACACGAAAGTGGTC (((.(((....)))))) | 49.7 | -20.7
GACACAGGAAACTATGTC ((((.((....)).)))) | 29.9 | -24.5
GACACAGGAAACTGCGTC (((.(((....))).))) | 45.3 | -23.4
GACACCCGAAAGGGAGTC (((.(((....))).))) | 57.5 | -29.6
GACACCGAAAGGTCAGTC ((((((....)))..))) | 35.9 | -12.5
GACACCGAAAGGTGGGTC ((((((....)))..))) | 65.5 | -11.2
